Laboratory results from ChEMBL document CHEMBL1135142, “Synthesis and in vitro evaluation of N,N'-diphenyl and N-naphthyl-N'-phenylguanidines as N-methyl-D-aspartate receptor ion-channel ligands” (Bioorg Med Chem Lett, 2002).

Assays:
[1] = Partition coefficient (logP); type: physicochemical; conditions: octanol/water
Summary of the method: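 Lipophilicity (log P) estimated by HPLC analysis.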

Glutamate NMDA receptor = assay: In vitro binding to N-methyl-D-aspartate glutamate receptor using [3H]MK-801 (1 nM) and rat brain membrane suspensions
Summary of the method: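 Test compounds displaced the radioligand, and IC₅₀ values were read from displacement curves. Ki was calculated from IC₅₀ by the Cheng–Prusoff method. Values are means of at least three experiments, with standard deviation.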

logP [1] | Ki (Glutamate NMDA receptor) [nM] | Compound
2.94 | 21.9 | Cc1cc(C)cc(N(C)C(=N)Nc2cccc3ccccc23)c1
2.91 | 3.48 | CSc1ccc(Cl)c(NC(=N)N(C)c2cccc(I)c2)c1
2.34 |  | CSc1ccc(Cl)c(NC(=N)N(C)c2cccc(F)c2)c1
2.34 | 5.2 | COc1cccc(N(C)C(=N)Nc2cc(SC)ccc2Cl)c1
3.12 | 14 | CSc1ccc(Cl)c(NC(=N)N(C)c2cc(C)cc(C)c2)c1
3 | 6.28 | CCc1cccc(N(C)C(=N)Nc2cc(SC)ccc2Cl)c1

More lines, now with the values behind:

Compound | logP [1] | Ki (Glutamate NMDA receptor) [nM]
CN(C(=N)Nc1cccc2ccccc12)c1cccc(I)c1 | 2.94 | 4.65
COc1cccc(N(C)C(=N)Nc2cccc3ccccc23)c1 | 2.26 | 43.5
CN(C(=N)Nc1cccc2ccccc12)c1cccc(F)c1 | 2.31 | 839
CSc1cccc(N(C)C(=N)Nc2cc(SC)ccc2Cl)c1 [CNS-5161] | 2.68 | 1.87
